In ChEMBL document CHEMBL5104224, “Alkyltriphenylphosphonium turns naphthoquinoneimidazoles into potent membrane depolarizers against mycobacteria” (RSC Med Chem, 2022):

Tests used:
[1] = Selectivity index, ratio of IC50 for cytotoxicity against African green monkey Vero E6 cells to MIC50 for antimycobacterial activity against Mycobacterium bovis BCG ATCC 35734; assay type: toxicity, cell-based, Vero C1008; conditions: read-out: Selectivity Index
[2] = Selectivity index, ratio of IC50 for cytotoxicity against African green monkey Vero E6 cells to MIC50 for antimycobacterial activity against Mycobacterium tuberculosis H37Rv ATCC 27294; assay type: toxicity, cell-based, Vero C1008; conditions: read-out: Selectivity Index
Summary of the method: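 SI is the ratio of a Vero E6 IC50 to an H37Rv MIC50. Vero E6 cells in DMEM + 10% heat-inactivated FBS, 1% penicillin; 30,000 cells/well, 24 h adherence, then compound for 48 h (0.5% DMSO), 37°C, 5% CO2. MTS read at 490 nm after 3 h; IC50 from sigmoidal viability fit, ≥3 determinations. MIC50 by broth dilution: 50% growth inhibition versus drug-free control.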

[3] = Aqueous solubility of compound at pH 7.4 measured after 24 hrs; assay type: physicochemical; conditions: buffer
Summary of the method: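 Stock in DMSO diluted to 100 μM in Universal buffer pH 7.4 with 1% DMSO. Agitated on filter plates for 24 h at 25°C, then filtered and the filtrate diluted with acetonitrile. Concentration read by UV absorbance against calibration curves made in buffer/acetonitrile 80:20. At least 3 occasions, using different stocks.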

Q: For `Cc1nc2c(n1CCCCCCCCC[P+](c1ccccc1)(c1ccccc1)c1ccccc1)C(=O)c1ccccc1C2=O`, which selectivity ratio [1] is on record?
A: 21

Q: What about the selectivity ratio [2] of the same compound?
A: 34

Q: For `CCCCCCCCn1c2c([n+](CCCC)c1C)C(=O)c1ccccc1C2=O.[Br-]`, which solubility at 24 h [3] is on record?
A: 118 µM

Q: With `Cc1nc2c(n1CCCCCCCCCCC[P+](c1ccccc1)(c1ccccc1)c1ccccc1)C(=O)c1ccccc1C2=O` as the compound, how does the selectivity ratio [1] read?
A: 11

Q: What about the selectivity ratio [2] of the same compound?
A: 5

Q: Which solubility at 24 h [3] does the source give for `CCCCn1c2c([n+](C3CCC4(CCCCC4)CC3)c1C)C(=O)c1ccccc1C2=O.[Br-]` here?
A: 118 µM

Q: Which selectivity ratio [1] does the source give for `Cc1nc2c(n1CCCCCCCCCCC[P+](C1CCCCC1)(C1CCCCC1)C1CCCCC1)C(=O)c1ccccc1C2=O` here?
A: 7
